The source made the active and inactive calls. No cut-off for these calls is given here.
Key:
MDA-MB-231 [1] = test: Induction of mitochondrial membrane potential loss in human MDA-MB-231 cells assessed as green fluorescence intensity at 9 uM measured after 48 hrs by JC1 staining-based flow cytometry analysis (reference value: 0.8%); type: functional
MDA-MB-231 [2] = test: Inhibition of colony formation in human MDA-MB-231 cells incubated for 24 hrs followed by medium removal and measured after 7 days by crystal violet staining based assay; type: functional, cell-based; settings: dose 3-9 µM
Method in brief: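 Cells seeded at 1 × 10³ per well in six-well plates and left overnight. Compound (DMSO solution) given in fresh medium for 24 h, then medium removed and plates grown another 7 days. Colonies washed with PBS, fixed in 4% paraformaldehyde 30 min, stained with 0.1% crystal violet 30 min, photographed and counted.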

MCF7 [3] = test: Cell cycle arrest in human MCF7 cells assessed as accumulation at S phase at 1 uM measured after 48 hrs by propidium iodide staining based flow cytometry (reference value: 25.34 %); type: functional
MCF7 [4] = test: Potency index, ratio of 5-FU IC50 to test compound IC50 for anticancer activity against human MCF7 cells measured after 72 hrs by MTT assay; type: functional
Method in brief: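 MTT assay: 3000 exponentially growing cells per well, 12 h at 37 °C. Medium replaced with compound at a range of concentrations for 72 h. MTT (5 mg/mL stock) added for 4 h, formazan dissolved in DMSO. Absorbance read at 570 nm (reference 630 nm); percent inhibition gives IC50. Index is 5-FU IC50 divided by test-compound IC50.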

MDA-MB-231 [5] = test: Cell cycle arrest in human MDA-MB-231 cells assessed as accumulation at S phase at 6 uM measured after 48 hrs by propidium iodide staining based flow cytometry (reference value: 35.54 %); type: functional
MCF7 [6] = test: Inhibition of PI3K/AKT signalling pathway in human MCF7 cells assessed as downregulation of 85ap-PI3K expression at 1 to 4 uM measured after 48 hrs by Western blot analysis; type: cell-based; settings: dose 1-4 µM
Method in brief: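 After 48 h exposure to compound at several concentrations, cells collected and proteins extracted. SDS-PAGE on 5–15% gels, transfer to nitrocellulose, blocking 2 h in 5% nonfat milk in PBS/0.1% Tween 20, primary antibodies overnight at 4 °C, biotin-conjugated secondary 1 h. Detection on X-ray film; band densitometry.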

MDA-MB-231 [7] = test: Induction of apoptosis in human MDA-MB-231 cells assessed as increase in cleaved caspase 3 protein expression at 3 to 9 uM measured after 48 hrs by western blot analysis; type: functional, cell-based; settings: dose 3-9 µM
Method in brief: (§1)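 MCF-7 and MDA-MB-231 breast cancer cells treated 48 h with a concentration series, then lysed for protein. SDS-PAGE on 5–15% gels, transfer to nitrocellulose. Blocked 2 h in 5% nonfat milk/PBS-0.1% Tween 20, primary antibodies overnight at 4 °C, biotin-conjugated secondary 1 h. X-ray film detection with densitometric quantification.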

MCF7 [8] = test: Induction of apoptosis in human MCF7 cells assessed as increase in cleaved caspase 9 protein expression at 4 uM measured after 48 hrs in presence of cdc25c inhibitor, NSC663284 by western blot analysis; type: functional, cell-based
Method in brief: (§2)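 Four arms per cell line: untreated, test compound, 0.3 µM NSC663284 alone, and combination. Proteins harvested after 48 h and resolved by SDS-PAGE on 5–15% gels, transferred to nitrocellulose. Blocked 2 h in milk/PBS-Tween, primary antibodies overnight at 4 °C, biotin-conjugated secondary. Read on X-ray film with densitometry.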

MCF7 [9] = test: Induction of apoptosis in human MCF7 cells assessed as increase in cleaved PARP protein expression at 4 uM measured after 48 hrs in presence of cdc25c inhibitor, NSC663284 by western blot analysis; type: functional, cell-based; method in brief: as §2
MCF7 [10] = test: Induction of G2/M phase cell cycle arrest in human MCF7 cells assessed as decrease in p-cdc2 protein expression at 1 to 4 uM measured after 48 hrs by western blot analysis; type: functional, cell-based; settings: dose 1-4 µM
Method in brief: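 Cells exposed to graded concentrations for 48 h, then proteins extracted. Run on SDS-PAGE (5–15% gels) and transferred to nitrocellulose. Blocked 2 h in 5% nonfat milk in PBS/0.1% Tween 20, primary antibody overnight at 4 °C, biotin-conjugated secondary 1 h. Visualized on X-ray film with densitometric quantitation; three independent experiments.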

MDA-MB-231 [11] = test: Cell cycle arrest in human MDA-MB-231 cells assessed as accumulation at G2/M phase at 6 uM measured after 48 hrs by propidium iodide staining based flow cytometry (reference value: 15.46 %); type: functional
MCF7 [12] = test: Cell cycle arrest in human MCF7 cells assessed as accumulation at G1 phase at 4 uM measured after 48 hrs by propidium iodide staining based flow cytometry (reference value: 70.09 %); type: functional
MCF7 [13] = test: Induction of G2/M phase cell cycle arrest in human MCF7 cells assessed as downregulation of p-cdc2 protein expression at 4 uM measured after 48 hrs in presence of cdc25c inhibitor, NSC663284 by western blot analysis; type: functional, cell-based
Method in brief: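 Four groups (untreated, test compound, 0.3 NSC663284, combination) treated 48 h before protein extraction. Lysates resolved by SDS-PAGE (5–15%) and blotted to nitrocellulose. Blocked 2 h in 5% milk/PBS-0.1% Tween 20, primary antibody overnight at 4 °C, biotinylated secondary 1 h. Detected on X-ray film and quantified by densitometry.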

MDA-MB-231 [14] = test: Induction of apoptosis in human MDA-MB-231 cells assessed as decrease in Mcl-1 protein expression at 3 to 9 uM measured after 48 hrs by western blot analysis; type: functional, cell-based; settings: dose 3-9 µM; method in brief: as §1
MDA-MB-231 [15] = test: Antiproliferative activity against human MDA-MB-231 cells assessed as growth inhibition measured after 72 hrs by MTT assay; type: functional, cell-based; settings: MDA-MB-231, 72 h
Method in brief: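 Cells seeded at 3000 exponentially growing cells/well and incubated 12 h at 37 °C. Medium then replaced with fresh medium containing graded compound concentrations for 72 h; 5-FU positive control. MTT (5 mg/mL solution) added for 4 h, formazan dissolved in DMSO, absorbance read at 570 nm (reference 630 nm). Relative percentage inhibition of viable cells calculated; IC50 reported as mean ± standard deviation.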

MDA-MB-231 [16] = test: Induction of apoptosis in human MDA-MB-231 cells assessed as increase in cleaved caspase 9 protein expression at 3 to 9 uM measured after 48 hrs by western blot analysis; type: functional, cell-based; settings: dose 3-9 µM; method in brief: as §1
MCF7 [17] = test: Cell cycle arrest in human MCF7 cells assessed as accumulation at G2/M phase at 4 uM measured after 48 hrs by propidium iodide staining based flow cytometry (reference value: 0.01 %); type: functional
MDA-MB-231 [18] = test: Induction of mitochondrial membrane potential loss in human MDA-MB-231 cells assessed as red fluorescence intensity at 6 uM measured after 48 hrs by JC1 staining-based flow cytometry analysis (reference value: 99.2 %); type: functional

In the case of C[C@H]1O[C@@H](n2cnc3c(N)nc(F)nc32)[C@H](O)[C@H]1OCP(=O)([O-])[O-].[Na+].[Na+], the Activity (MDA-MB-231 [1]) is reported as 63%, the inhibition (MDA-MB-231 [2]) is reported as “Dose-Dependent Effect” and the Activity (MCF7 [3]) is reported as 18.63%. The “Ratio IC50” value (MCF7 [4]) was 41, the Activity (MDA-MB-231 [5]) was 31.86% and the inhibition (MCF7 [6]) was “Active”. For the same compound, the Activity (MDA-MB-231 [7]) was “Active”, the Activity (MCF7 [8]) was “inactive” and the Activity (MCF7 [9]) was “inactive”. The Activity (MCF7 [10]) was “Active”, the Activity (MDA-MB-231 [11]) was 28.54% and the Activity (MCF7 [12]) was 41.95%. For the same compound, the Activity (MCF7 [13]) was “inactive”, the Activity (MDA-MB-231 [14]) was “Active” and the IC50 (MDA-MB-231 [15]) was 391 nM. For the same compound, the Activity (MDA-MB-231 [16]) was “Active”, the Activity (MCF7 [17]) was 26.15% and the Activity (MDA-MB-231 [18]) was 63.8%.

— ChEMBL document CHEMBL4837218, “Synthesis and in vitro antitumour activity of 4(R)-methyl-3-O-phosphonomethyl-α-l-threose nucleosides” (Eur J Med Chem, 2021)
